Data on eleven molecules can be found in ChEMBL document CHEMBL4422687, “Highly potent and selective aryl-1,2,3-triazolyl benzylpiperidine inhibitors toward butyrylcholinesterase in Alzheimer's disease” (Bioorg Med Chem, 2019).

Structures are written as SMILES. Activity calls are given as the source filed them. The calls are words filed in the database; no cut-off is given here.

Series [1] addresses T1, Cholinesterase (Homo sapiens, UniProt P06276). In words: Inhibition of recombinant human BuChE using butyrylthiocholine iodide as substrate preincubated for 5 mins followed by substrate addition and measured for 5 mins by Ellman's method. A general note: DTNB colorimetry detects thiols as they appear.
The target in another series is Acetylcholinesterase (Homo sapiens, UniProt P22303). In words: Inhibition of recombinant human AChE using acetylthiocholine iodide as substrate preincubated for 5 mins followed by substrate addition and measured for 5 mins by Ellman's method.
Sequence of Acetylcholinesterase (P22303 whole entry): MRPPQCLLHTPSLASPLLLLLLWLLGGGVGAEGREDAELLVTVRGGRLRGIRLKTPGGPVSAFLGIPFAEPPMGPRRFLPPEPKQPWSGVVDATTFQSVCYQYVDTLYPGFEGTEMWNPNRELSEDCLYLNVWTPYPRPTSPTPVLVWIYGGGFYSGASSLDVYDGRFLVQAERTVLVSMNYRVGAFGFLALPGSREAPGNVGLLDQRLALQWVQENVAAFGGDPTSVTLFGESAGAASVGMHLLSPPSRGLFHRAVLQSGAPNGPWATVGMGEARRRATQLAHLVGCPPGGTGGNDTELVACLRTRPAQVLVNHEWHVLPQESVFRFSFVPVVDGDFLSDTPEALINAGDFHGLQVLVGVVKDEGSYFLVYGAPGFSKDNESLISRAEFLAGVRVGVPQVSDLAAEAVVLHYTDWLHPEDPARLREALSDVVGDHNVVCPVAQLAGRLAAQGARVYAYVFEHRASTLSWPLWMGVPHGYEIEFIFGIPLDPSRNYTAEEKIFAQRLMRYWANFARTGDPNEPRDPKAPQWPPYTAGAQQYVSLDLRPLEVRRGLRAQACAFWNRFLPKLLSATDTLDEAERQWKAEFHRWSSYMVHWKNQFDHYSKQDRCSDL
The species entered for the next series is Homo sapiens. In words: Selectivity ratio of IC50 for recombinant human AChE to IC50 for recombinant human BuChE.
In series [2] the test system is SH-SY5Y. Briefly: Cytotoxicity against human SH-SY5Y cells assessed as reduction in cell viability at BuChE IC50 after 24 hrs by XTT assay. Format: cell-based. The method in brief:
(§1)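 SH-SY5Y human neuroblastoma cells were treated with seven concentrations of each compound. Viability was read by XTT colorimetric assay after a 24 h or 120 h recovery period.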

Series [3] concerns the target T1, Cholinesterase. Briefly: Potency index, ratio of donepezil IC50 to test compound IC50 for recombinant human BuChE.
Series [4] concerns the target T1, Cholinesterase. In words: Mixed-type inhibition of recombinant human BuChE using varying levels of butyrylthiocholine iodide as substrate by Lineweaver-burk plot analysis.
Series [5] deals with SH-SY5Y. Briefly: Cytotoxicity against human SH-SY5Y cells assessed as reduction in cell viability at BuChE IC50 after 120 hrs by XTT assay. Format: cell-based. The method in brief:
as §1

Series [6] relates to SH-SY5Y. Briefly: Cytotoxicity against human SH-SY5Y cells assessed as reduction in cell viability at 40 uM after 24 hrs by XTT assay. Format: cell-based. In general terms: Formazan colour is commonly taken as a measure of viable cells.
For series [7], the system named is SH-SY5Y. In words: Cytotoxicity against human SH-SY5Y cells assessed as reduction in cell viability at 39.6 nM after 24 hrs by XTT assay. Format: cell-based. To be noted: 0.0396 µM.
Series [8] deals with SH-SY5Y. In words: Cytotoxicity against human SH-SY5Y cells assessed as reduction in cell viability at 80 uM after 24 hrs by XTT assay. Format: cell-based.
In series [9] the test system is SH-SY5Y. Briefly: Cytotoxicity against human SH-SY5Y cells assessed as reduction in cell viability at 2.5 uM after 24 hrs by XTT assay. Format: cell-based.

T1 sequence (P06276 whole entry): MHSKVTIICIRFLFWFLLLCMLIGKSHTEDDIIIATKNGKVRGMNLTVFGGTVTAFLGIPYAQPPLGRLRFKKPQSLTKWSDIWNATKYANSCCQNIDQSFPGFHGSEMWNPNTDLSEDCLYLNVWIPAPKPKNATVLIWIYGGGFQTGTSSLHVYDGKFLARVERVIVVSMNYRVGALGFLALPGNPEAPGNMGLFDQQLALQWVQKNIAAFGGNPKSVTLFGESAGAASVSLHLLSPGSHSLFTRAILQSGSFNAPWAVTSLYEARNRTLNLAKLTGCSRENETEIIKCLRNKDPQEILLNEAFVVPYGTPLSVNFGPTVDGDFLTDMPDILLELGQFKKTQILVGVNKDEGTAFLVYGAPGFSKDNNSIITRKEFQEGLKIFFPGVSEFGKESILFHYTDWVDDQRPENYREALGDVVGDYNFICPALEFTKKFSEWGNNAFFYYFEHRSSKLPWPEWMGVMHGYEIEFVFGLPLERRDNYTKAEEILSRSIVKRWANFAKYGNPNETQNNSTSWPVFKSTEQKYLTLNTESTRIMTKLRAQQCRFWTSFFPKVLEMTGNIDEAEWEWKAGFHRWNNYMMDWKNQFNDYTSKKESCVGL

Turning to `O=C(Cc1c[nH]c2ccccc12)NCc1cn(CC2CCN(Cc3ccccc3)CC2)nn1`, the IC50 is 5.3 µM at Cholinesterase [1] and over 10 µM on Acetylcholinesterase.
The like results for `c1ccc(CN2CCC(Cn3cc(CSc4nc5ccccc5[nH]4)nn3)CC2)cc1` were, in that order, 0.065 µM and 7.33 µM.
For `CC(=O)N[C@@H](Cn1cc(-c2ccccc2)nn1)C(=O)NCC1CCN(Cc2ccccc2)CC1`, the Ratio IC50 in the series listed under Homo sapiens is over 58000; at Cholinesterase [3], 53000. In addition, the Activity result in the series on SH-SY5Y [2] was “Non-Toxic”. Moreover, the IC50 at Cholinesterase [1] was 0.00017 µM; at Acetylcholinesterase, over 10 µM. The inhibition entry at Cholinesterase [4] is “Active”.
With `COc1cc2c(cc1OC)C(=O)C(Cc1cn(CC3CCN(Cc4ccccc4)CC3)nn1)C2` (stereo not drawn), the IC50 at Cholinesterase [1] is over 10 µM; on Acetylcholinesterase, 4.92 µM.
For `N[C@@H](CCCCn1cc(-c2ccccc2)nn1)C(=O)NCC1CCN(Cc2ccccc2)CC1`, the Activity result with SH-SY5Y [2] is “Non-Toxic”; with SH-SY5Y [5] it was “Non-Toxic”; with SH-SY5Y [6] it was “Toxic”. For the same molecule, the IC50 on Cholinesterase [1] is 0.97 µM; at Acetylcholinesterase, over 10 µM.
Regarding `c1ccc(CN2CCC(Cn3cc(CNc4ncnc5ccccc45)nn3)CC2)cc1`, the results for the IC50 on Cholinesterase [1] and on Acetylcholinesterase were 2.95 µM and 4.22 µM, respectively.
For the molecule `COc1cc2ncnc(NCc3cn(CC4CCN(Cc5ccccc5)CC4)nn3)c2cc1OC`, the IC50 at Cholinesterase [1] was over 10 µM; at Acetylcholinesterase, 3.94 µM.
The corresponding values for `O=C1c2ccccc2C(=O)N1Cc1cn(CC2CCN(Cc3ccccc3)CC2)nn1` are over 10 µM and 4.9 µM.
The like results for `CCOc1ccc2[nH]c(SCc3cn(CC4CCN(Cc5ccccc5)CC4)nn3)nc2c1` were, in that order, 1.91 µM and 6.9 µM.
Take `N[C@@H](Cn1cc(-c2ccccc2)nn1)C(=O)NCC1CCN(Cc2ccccc2)CC1`: the results for the Activity entry in the series on SH-SY5Y [2], with SH-SY5Y [5] and in the series on SH-SY5Y [7] were “Non-Toxic”, “Non-Toxic” and “Toxic”, respectively. In addition, the IC50 at Cholinesterase [1] is 0.0099 µM; at Acetylcholinesterase, over 10 µM. Further, the inhibition entry on Cholinesterase [4] was “Active”.
As for `CC(=O)N[C@@H](CCCCn1cc(-c2ccccc2)nn1)C(=O)NCC1CCN(Cc2ccccc2)CC1`, the Activity entry with SH-SY5Y [2] was “Non-Toxic”; in the series on SH-SY5Y [5] it was “Non-Toxic”; in the series on SH-SY5Y [8], “Toxic”; with SH-SY5Y [9], “Toxic”. In addition, on Cholinesterase [3], the Ratio IC50 was determined as 9. For the same molecule, the IC50 at Cholinesterase [1] is 1.02 µM; at Acetylcholinesterase, over 10 µM.

One may read the IC50 as the concentration at which inhibition is half-maximal.
